These results are taken from PubChem BioAssay.

Assay [1] in a line: Brca1-Bard1 BiLC signal decrease – luminescence, single concentration, counter-screen for Mdm2/MdmX interaction inhibitor project, confirmation (AID 504668). To be noted: Brca1/Bard1 bimolecular luciferase complementation counterscreen, at 8 µM, stronger effect = higher value.
Assay [2] deals with PEG-3 (UniProt Q6IN02). The assay is described as follows: inhibition of PEG-3 promoter-driven reporter – cell-based, HeLa, luciferase, CREF/GAPDH counter-screen panel, dose response (AID 624167). The note with it: CREF/GAPDH counter-screens; HeLa PEG-Prom luciferase reporter, overnight, run 1, dose range 1, at 100 µM (top of the series) unless noted.
Sequence of PEG-3 (Q6IN02 whole entry, looked up): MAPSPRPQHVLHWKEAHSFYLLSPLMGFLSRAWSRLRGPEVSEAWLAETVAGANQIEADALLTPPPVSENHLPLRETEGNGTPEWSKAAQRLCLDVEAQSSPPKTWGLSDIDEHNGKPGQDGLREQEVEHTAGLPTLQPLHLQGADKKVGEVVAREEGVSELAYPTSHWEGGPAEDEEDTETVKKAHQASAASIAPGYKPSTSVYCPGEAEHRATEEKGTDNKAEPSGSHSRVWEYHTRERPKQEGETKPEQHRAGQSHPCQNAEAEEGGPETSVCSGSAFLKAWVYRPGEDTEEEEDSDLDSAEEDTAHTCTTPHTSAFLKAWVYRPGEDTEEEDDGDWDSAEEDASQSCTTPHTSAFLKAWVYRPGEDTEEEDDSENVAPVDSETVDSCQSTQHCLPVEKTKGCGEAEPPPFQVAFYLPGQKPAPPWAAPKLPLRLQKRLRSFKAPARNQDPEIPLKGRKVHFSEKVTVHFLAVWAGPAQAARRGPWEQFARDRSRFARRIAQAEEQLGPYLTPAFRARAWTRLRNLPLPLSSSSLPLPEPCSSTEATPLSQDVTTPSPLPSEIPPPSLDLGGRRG
Assay [3] concerns the target PEG-3 (UniProt Q6IN02). The assay is described as above. The note with it: CREF/GAPDH counter-screens; HeLa PEG-Prom luciferase reporter, overnight, run 2, dose range 1, at 100 µM (top of the series) unless noted.
The subject of assay [4] is Rat fibroblasts (CREF). The description is as above. The note with it: CREF/GAPDH counter-screens; run 1, dose range 1, at 100 µM (top of the series).
In assay [5] the test system is Rat fibroblasts (CREF). The description is as above. The note with it: CREF/GAPDH counter-screens; run 2, dose range 1, at 100 µM (top of the series).
Assay [6] in a line: inhibition of PEG-3 promoter luciferase signal – cell-based, HeLa, luciferase reporter, single concentration, confirmation (AID 602417;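 active = at 20 µM dose, 40% or more inhibition averaged across four replicates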). The note with it: HeLa PEG-Prom luciferase reporter, luminescence, overnight; at 20 µM; stronger effect = higher value.
Assay [7] in a line: NF-kB reporter suppression in CF airway cells – cell-based, GFP fluorescence, single concentration, confirmation (AID 602472; in the data active = inhibition above about 40%;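 note: stimulus PAF is a Pseudomonas aeruginosa filtrate and not platelet activating factor; plate controls were DMSO wells with stimulus for no effect and unstimulated DMSO wells for full effect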). To be noted: KKLEB CF airway cells, PAF-induced NF-kB-GFP fluorescence, overnight; at 5 µM; stronger effect = higher value. In a few lines:
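Material: KKLEB immortalized cystic fibrosis airway epithelial cells with NFkB-GFP reporter; Buffer or medium: medium with 2% FBS for cells, serum-free medium for stimulus; Times: 2 h pretreatment, overnight stimulation; Signal: GFP fluorescence; Compound dosing: 5 µM single dose.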

A short description of assay [8]: NFkB reporter suppression in cystic fibrosis bronchial cells – cell-based, uHTS hits, panel, cytotoxicity readout, dose response (AID 624344). The note with it: CF bronchial epithelial cells, PAF-induced NFkB reporter inhibition, with PAF, run 1; at 79 µM (top of the series) unless noted.
Test in assay [9]: as above
The note with it: CF bronchial epithelial cells, PAF-induced NFkB reporter inhibition, with PAF, run 2; at 79 µM (top of the series) unless noted.

The list shows a part of the results. The source made the active and inactive calls. Unless noted, the rule behind the calls is not given here.

In the case of `COc1ccc(/C=C2\SC(=S)N(CCC(=O)NCCc3ccc(O)cc3)C2=O)cc1`, the inhibition in assay [1] is 27.4% (active).

As to `O=C(CCSc1nc2ccccc2s1)N/N=C/c1c(O)ccc2ccccc12`, the inhibition in [1] is 31.6% (active); with PEG-3 [2], 58.9%; with PEG-3 [3], 82.3%; with Rat fibroblasts (CREF) [4], 40.6%; in the assay with Rat fibroblasts (CREF) [5], 38%.

As to `CCN1CCN(C(c2ccc(C(F)(F)F)cc2)c2ccc3cccnc3c2O)CC1` (stereo unspecified), the inhibition in [1] was 31.2% (active); with PEG-3 [2], 101%; with PEG-3 [3], 99.4%.

Regarding `COc1ccc(C(O)(CC(C)C)C(CN2CCOCC2)c2ccccc2)cc1` (stereo unspecified), the inhibition was 30.5% (active) in assay [1], 100% with PEG-3 [2] and 100% with PEG-3 [3].

In the case of `O=C(CCn1cnc(-c2ccccc2)c1-c1ccccc1)N/N=C/c1ccccc1O`, the inhibition in [1] was 25.7% (active); with PEG-3 [2], 100%; with PEG-3 [3], 101%; with Rat fibroblasts (CREF) [4], 86.7%; in the assay on Rat fibroblasts (CREF) [5], 94.1%.

For the molecule `C/C(=N\NC(=O)c1c(C)nc2ccccn12)c1ccc(O)cc1O`, the inhibition in [1] is 33.7% (active); with PEG-3 [2], 66.9%; in the assay with PEG-3 [3], 48.1%; in the assay with Rat fibroblasts (CREF) [4] it was 49.2%; in the assay with Rat fibroblasts (CREF) [5], 56.5%.

As for `Cc1cc(C(=O)COC(=O)C2=COCCO2)c(C)n1-c1ccccc1`, the inhibition is 31.6% (active) in assay [1], 101% in the assay with PEG-3 [2] and 101% with PEG-3 [3].

Consider `CNC[C@H](CC1CCCCC1)NC[C@H](NCCC1CCCC1)[C@H](C)O`, for which the inhibition is 30.2% (active) in assay [1], 97.4% (active) in assay [6], 102% with PEG-3 [2] and 99.9% in the assay with PEG-3 [3].

With `Cc1ccc2oc(/N=C(\N)NC(=O)C(C)(C)C)nc2c1`, the inhibition in assay [1] was 31.8% (active); in the assay with PEG-3 [2], 98%; with PEG-3 [3], 94.5%; in the assay on Rat fibroblasts (CREF) [4] it was 82.5%; in the assay with Rat fibroblasts (CREF) [5], 79.9%.

`C=CCc1cccc(/C=N/NC(=O)C(C)Nc2cccc(C)c2)c1O` (stereo unspecified): the inhibition is 34.9% (active) in [1]; 60.8% in the assay with PEG-3 [2]; 62% with PEG-3 [3]; 39.7% with Rat fibroblasts (CREF) [4]; 47.8% in the assay with Rat fibroblasts (CREF) [5].

On to `O=C(NC1CCCc2c1cnn2-c1ccccc1F)c1ccccn1` (stereo unspecified), for which the inhibition in assay [1] is 28.6% (active).

As for `COc1ccc(C(=O)O/N=C(\N)c2ccccn2)cc1`, the inhibition in assay [1] was 24.2% (active); with PEG-3 [2] it was 99.1%; with PEG-3 [3] it was 101%; in the assay with Rat fibroblasts (CREF) [4], 98.2%; in the assay with Rat fibroblasts (CREF) [5], 99.2%.

In the case of `O=C1/C(=C\c2cccc(O)c2O)SC(=S)N1Cc1ccccc1`, the inhibition was 34.2% (active) in [1], 99.6% with PEG-3 [2] and 101% with PEG-3 [3].

As to `COc1ccc(C(NC(=O)C(C)C)c2ccc3cccnc3c2O)cc1` (stereo unspecified), the inhibition in [1] is 28.9% (active); in the assay with PEG-3 [2] it was 67.9%; in the assay with PEG-3 [3] it was 60.6%; in the assay on Rat fibroblasts (CREF) [4], 75.6%; in the assay on Rat fibroblasts (CREF) [5], 61.5%.

Take `Cc1cc(C=C2C(=O)c3ccccc3C2=O)c(C)n1-c1ccccc1`: the inhibition is 34.3% (active) in assay [1], 62.9% with PEG-3 [2] and 80.6% with PEG-3 [3].

Take `CN(C)C1CCN(Cc2cc(COCc3ccccc3)c3cccnc3c2O)C1` (stereo unspecified): the inhibition in [1] is 32.8% (active).

`Cc1ccccc1OCC(O)Cn1c(=N)n(Cc2ccccc2)c2ccccc21` (stereo unspecified): in assay [1], the inhibition was 28.9% (active).

For `CC(C)(C)c1ccc(Cn2c(=O)cnc3ccccc32)cc1`, the inhibition in assay [1] is 25.9% (active); in the assay with PEG-3 [2] it was 100%; with PEG-3 [3] it was 100%; with Rat fibroblasts (CREF) [4] it was 98.2%; with Rat fibroblasts (CREF) [5] it was 84.5%.

In the case of `CCN(CC)c1ccc2nc3ccc(N)cc3[n+](-c3ccccc3)c2c1`, the inhibition is 23.6% (active) in [1], 101% in the assay with PEG-3 [2] and 102% with PEG-3 [3].

For `CCN1C(=O)C(=Cc2cccc(OC)c2Oc2ccc([N+](=O)[O-])cc2[N+](=O)[O-])SC1=S`, the inhibition in [1] is 27.9% (active); with PEG-3 [2], 21.1%; with PEG-3 [3], 46.1%.

Regarding `Cc1cc(NC(c2ccc(Cl)cc2)c2ccc3cccnc3c2O)no1` (stereo unspecified), the inhibition is 27.4% (active) in assay [1]; 37.1% in the assay with PEG-3 [2]; 87.1% with PEG-3 [3]; 37.2% in the assay on Rat fibroblasts (CREF) [4]; 44.8% in the assay on Rat fibroblasts (CREF) [5].

`COc1ccc(-c2cn[nH]c2-c2ccc(OC)cc2)cc1`: the inhibition in assay [1] was 35.1% (active); in assay [7], 69.3% (active); in [8], 104%; in assay [9] it was 104%.

For the molecule `COc1cccc(/C=N/NC(=O)c2c(C)nc3ccc(Cl)cn23)c1O`, the inhibition in assay [1] is 34.5% (active); in the assay with PEG-3 [2], 59.6%; in the assay with PEG-3 [3], 61.9%; in the assay with Rat fibroblasts (CREF) [4] it was 44.7%; in the assay with Rat fibroblasts (CREF) [5] it was 46.7%.

With `O=C(/C=C/c1ccccc1)NC(NC(=S)Nc1cccc(Cl)c1)C(Cl)(Cl)Cl` (stereo unspecified), the inhibition is 25.6% (active) in assay [1], 98.2% in the assay with PEG-3 [2] and 99.4% with PEG-3 [3].

As for `O=C(N/N=C\c1c(O)ccc2ccccc12)c1ccc(Cn2cccn2)o1`, the inhibition in [1] was 24.8% (active); with PEG-3 [2] it was 84.9%; with PEG-3 [3], 75.1%; in the assay with Rat fibroblasts (CREF) [4], 51.2%; in the assay on Rat fibroblasts (CREF) [5], 41.5%.
